Experimental data: ChEMBL document CHEMBL4152256, “Structure-activity relationship of new antimalarial 1-aryl-3-susbtituted propanol derivatives: Synthesis, preliminary toxicity profiling, parasite life cycle stage studies, target exploration, and targeted delivery” (Eur J Med Chem, 2018)

Columns and labels:
Plasmodium falciparum [1] = test: Antiplasmodial activity against multidrug-resistant Plasmodium falciparum FCR-3 by [3H]-hypoxanthine incorporation assay; assay type: functional, organism-based, FCR-3/Gambia; conditions: Plasmodium falciparum, FCR-3/Gambia
Outline: (§1)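 Blood-stage P. falciparum 3D7 and FCR-3 were tested by a modified [3H]-hypoxanthine incorporation assay. Chloroquine was the reference in all runs.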

Plasmodium falciparum [2] = test: Antiplasmodial activity against chloroquine-sensitive Plasmodium falciparum 3D7 by [3H]-hypoxanthine incorporation assay; assay type: functional, organism-based; conditions: Plasmodium falciparum, 3D7; outline: as §1
[3] = Cytotoxicity against human HepG2A16 cells by MTT assay; assay type: cell-based; conditions: HepG2A16 cells
Outline: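 MTT viability assay on HepG2-A16 cells, giving CC50 values.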

[4] = Selectivity index, ratio of CC50 for human HepG2A16 cells by MTT assay to IC50 for multidrug-resistant Plasmodium falciparum FCR-3; assay type: toxicity; conditions: HepG2A16 cells, read-out: Ratio CC50/IC50
Outline: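 HepG2-A16 human hepatoma cells were tested by MTT viability assay to give CC50. Blood-stage activity was measured against the multidrug-resistant P. falciparum FCR-3 strain by [3H]-hypoxanthine incorporation to give IC50. SI = CC50 HepG2 / FCR-3 IC50.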

[5] = Genotoxicity in Salmonella typhimurium TA1535 harboring pSK1002 assessed as umu gene induction at 0.125 mg/ml in absence of Sprague-Dawley rat liver S9 fraction after by SOS/umu assay relative to control; assay type: toxicity, organism-based; conditions: salmonella enterica subsp. enterica serovar typhimurium, read-out: FC
[6] = Genotoxicity in Salmonella typhimurium TA1535 harboring pSK1002 assessed as survival at 0.125 mg/ml in presence of Sprague-Dawley rat liver S9 fraction after by SOS/umu assay relative to control; assay type: toxicity, organism-based; conditions: salmonella enterica subsp. enterica serovar typhimurium, read-out: Survival
[7] = Genotoxicity in Salmonella typhimurium TA1535 harboring pSK1002 assessed as umu gene induction at 0.125 mg/ml in presence of Sprague-Dawley rat liver S9 fraction after by SOS/umu assay relative to control; assay type: toxicity, organism-based; conditions: salmonella enterica subsp. enterica serovar typhimurium, read-out: FC
[8] = Genotoxicity in Salmonella typhimurium TA1535 harboring pSK1002 assessed as survival at 0.063 mg/ml in absence of Sprague-Dawley rat liver S9 fraction after by SOS/umu assay relative to control; assay type: toxicity, organism-based; conditions: salmonella enterica subsp. enterica serovar typhimurium, read-out: Survival
[9] = Genotoxicity in Salmonella typhimurium TA1535 harboring pSK1002 assessed as umu gene induction at 0.063 mg/ml in absence of Sprague-Dawley rat liver S9 fraction after by SOS/umu assay relative to control; assay type: toxicity, organism-based; conditions: salmonella enterica subsp. enterica serovar typhimurium, read-out: FC
[10] = Genotoxicity in Salmonella typhimurium TA1535 harboring pSK1002 assessed as umu gene induction at 0.063 mg/ml in presence of Sprague-Dawley rat liver S9 fraction after by SOS/umu assay relative to control; assay type: toxicity, organism-based; conditions: salmonella enterica subsp. enterica serovar typhimurium, read-out: FC
[11] = Genotoxicity in Salmonella typhimurium TA1535 harboring pSK1002 assessed as umu gene induction at 0.031 mg/ml in absence of Sprague-Dawley rat liver S9 fraction after by SOS/umu assay relative to control; assay type: toxicity, organism-based; conditions: salmonella enterica subsp. enterica serovar typhimurium, read-out: FC
[12] = Genotoxicity in Salmonella typhimurium TA1535 harboring pSK1002 assessed as umu gene induction at 0.031 mg/ml in presence of Sprague-Dawley rat liver S9 fraction after by SOS/umu assay relative to control; assay type: toxicity, organism-based; conditions: salmonella enterica subsp. enterica serovar typhimurium, read-out: FC
[13] = Genotoxicity in Salmonella typhimurium TA1535 harboring pSK1002 assessed as survival at 0.016 mg/ml in absence of Sprague-Dawley rat liver S9 fraction after by SOS/umu assay relative to control; assay type: toxicity, organism-based; conditions: salmonella enterica subsp. enterica serovar typhimurium, read-out: Survival
[14] = Genotoxicity in Salmonella typhimurium TA1535 harboring pSK1002 assessed as umu gene induction at 0.016 mg/ml in absence of Sprague-Dawley rat liver S9 fraction after by SOS/umu assay relative to control; assay type: toxicity, organism-based; conditions: salmonella enterica subsp. enterica serovar typhimurium, read-out: FC
[15] = Genotoxicity in Salmonella typhimurium TA1535 harboring pSK1002 assessed as survival at 0.016 mg/ml in presence of Sprague-Dawley rat liver S9 fraction after by SOS/umu assay relative to control; assay type: toxicity, organism-based; conditions: salmonella enterica subsp. enterica serovar typhimurium, read-out: Survival
[16] = Genotoxicity in Salmonella typhimurium TA1535 harboring pSK1002 assessed as umu gene induction at 0.016 mg/ml in presence of Sprague-Dawley rat liver S9 fraction after by SOS/umu assay relative to control; assay type: toxicity, organism-based; conditions: salmonella enterica subsp. enterica serovar typhimurium, read-out: FC
[17] = Genotoxicity in Salmonella typhimurium TA1535 harboring pSK1002 assessed as umu gene induction at 0.008 mg/ml in absence of Sprague-Dawley rat liver S9 fraction after by SOS/umu assay relative to control; assay type: toxicity, organism-based; conditions: salmonella enterica subsp. enterica serovar typhimurium, read-out: FC
[18] = Genotoxicity in Salmonella typhimurium TA1535 harboring pSK1002 assessed as survival at 0.008 mg/ml in presence of Sprague-Dawley rat liver S9 fraction after by SOS/umu assay relative to control; assay type: toxicity, organism-based; conditions: salmonella enterica subsp. enterica serovar typhimurium, read-out: Survival
[19] = Genotoxicity in Salmonella typhimurium TA1535 harboring pSK1002 assessed as umu gene induction at 0.008 mg/ml in presence of Sprague-Dawley rat liver S9 fraction after by SOS/umu assay relative to control; assay type: toxicity, organism-based; conditions: salmonella enterica subsp. enterica serovar typhimurium, read-out: FC
[20] = Genotoxicity in Salmonella typhimurium TA1535 harboring pSK1002 assessed as umu gene induction at 0.004 mg/ml in absence of Sprague-Dawley rat liver S9 fraction after by SOS/umu assay relative to control; assay type: toxicity, organism-based; conditions: salmonella enterica subsp. enterica serovar typhimurium, read-out: FC
[21] = Genotoxicity in Salmonella typhimurium TA1535 harboring pSK1002 assessed as survival at 0.004 mg/ml in presence of Sprague-Dawley rat liver S9 fraction after by SOS/umu assay relative to control; assay type: toxicity, organism-based; conditions: salmonella enterica subsp. enterica serovar typhimurium, read-out: Survival
[22] = Genotoxicity in Salmonella typhimurium TA1535 harboring pSK1002 assessed as umu gene induction at 0.004 mg/ml in presence of Sprague-Dawley rat liver S9 fraction after by SOS/umu assay relative to control; assay type: toxicity, organism-based; conditions: salmonella enterica subsp. enterica serovar typhimurium, read-out: FC
[23] = Genotoxicity in Salmonella typhimurium TA1535 harboring pSK1002 assessed as survival at 0.002 mg/ml in absence of Sprague-Dawley rat liver S9 fraction after by SOS/umu assay relative to control; assay type: toxicity, organism-based; conditions: salmonella enterica subsp. enterica serovar typhimurium, read-out: Survival
[24] = Genotoxicity in Salmonella typhimurium TA1535 harboring pSK1002 assessed as umu gene induction at 0.002 mg/ml in absence of Sprague-Dawley rat liver S9 fraction after by SOS/umu assay relative to control; assay type: toxicity, organism-based; conditions: salmonella enterica subsp. enterica serovar typhimurium, read-out: FC
[25] = Genotoxicity in Salmonella typhimurium TA1535 harboring pSK1002 assessed as survival at 0.002 mg/ml in presence of Sprague-Dawley rat liver S9 fraction after by SOS/umu assay relative to control; assay type: toxicity, organism-based; conditions: salmonella enterica subsp. enterica serovar typhimurium, read-out: Survival
[26] = Genotoxicity in Salmonella typhimurium TA1535 harboring pSK1002 assessed as umu gene induction at 0.002 mg/ml in presence of Sprague-Dawley rat liver S9 fraction after by SOS/umu assay relative to control; assay type: toxicity, organism-based; conditions: salmonella enterica subsp. enterica serovar typhimurium, read-out: FC
[27] = Genotoxicity in Salmonella typhimurium TA1535 harboring pSK1002 assessed as umu gene induction at 0.001 mg/ml in absence of Sprague-Dawley rat liver S9 fraction after by SOS/umu assay relative to control; assay type: toxicity, organism-based; conditions: salmonella enterica subsp. enterica serovar typhimurium, read-out: FC
[28] = Genotoxicity in Salmonella typhimurium TA1535 harboring pSK1002 assessed as survival at 0.001 mg/ml in presence of Sprague-Dawley rat liver S9 fraction after by SOS/umu assay relative to control; assay type: toxicity, organism-based; conditions: salmonella enterica subsp. enterica serovar typhimurium, read-out: Survival
[29] = Genotoxicity in Salmonella typhimurium TA1535 harboring pSK1002 assessed as umu gene induction at 0.001 mg/ml in presence of Sprague-Dawley rat liver S9 fraction after by SOS/umu assay relative to control; assay type: toxicity, organism-based; conditions: salmonella enterica subsp. enterica serovar typhimurium, read-out: FC

SMILES | IC50 (Plasmodium falciparum [1]) [µM] | IC50 (Plasmodium falciparum [2]) [µM] | CC50 [3] [µM] | selectivity ratio [4] | fold induction at 0.125 mg/ml [5] | viability at 0.125 mg/ml [6] [%] | fold induction at 0.125 mg/ml [7] | viability at 0.063 mg/ml [8] [%] | fold induction at 0.063 mg/ml [9] | fold induction at 0.063 mg/ml [10] | fold induction at 0.031 mg/ml [11] | fold induction at 0.031 mg/ml [12] | viability at 0.016 mg/ml [13] [%] | fold induction at 0.016 mg/ml [14] | viability at 0.016 mg/ml [15] [%] | fold induction at 0.016 mg/ml [16] | fold induction at 0.008 mg/ml [17] | viability at 0.008 mg/ml [18] [%] | fold induction at 0.008 mg/ml [19] | fold induction at 0.004 mg/ml [20] | further results
Nc1ccc(N2CCC(NCCC(O)c3ccc(F)c4ccccc34)CC2)c(C(F)(F)F)c1 (stereo unspecified) | 0.08 | 0.14 | 11 | 137 | 0.4 | 107 | 0.1 | 27.7 | 0.6 | 0.4 | 0.7 | 1 | 28.3 | 0.8 | 32.4 | 1.4 | 1 | 104 | 1.1 | 0.8 | viability at 0.004 mg/ml [21]: 116%; fold induction at 0.004 mg/ml [22]: 1.1; viability at 0.002 mg/ml [23]: 150%; fold induction at 0.002 mg/ml [24]: 0.7; viability at 0.002 mg/ml [25]: 116%; fold induction at 0.002 mg/ml [26]: 1.4; fold induction at 0.001 mg/ml [27]: 1.1; viability at 0.001 mg/ml [28]: 119%; fold induction at 0.001 mg/ml [29]: 0.6
OC(CCN1CCN(c2ccc(F)cc2)CC1)c1ccc(F)c2ccccc12 (stereo unspecified) | 4.05 | 0.43 | 29.4 | 7 | 0.7 | 59.6 | 0.7 | 118 | 0.5 | 0.5 | 0.7 | 0.5 | 85.4 | 0.7 | 72.4 | 0.9 | 0.5 | 98.7 | 0.7 | 0.8 | viability at 0.004 mg/ml [21]: 95.6%; fold induction at 0.004 mg/ml [22]: 0.8; viability at 0.002 mg/ml [23]: 110%; fold induction at 0.002 mg/ml [24]: 0.7; viability at 0.002 mg/ml [25]: 100%; fold induction at 0.002 mg/ml [26]: 0.8; fold induction at 0.001 mg/ml [27]: 0.7; viability at 0.001 mg/ml [28]: 101%; fold induction at 0.001 mg/ml [29]: 0.9
OC(CCN1CC=C(c2ccc(F)cc2)CC1)c1ccc2c(c1)OCO2 (stereo unspecified) | 1.7 | 17.4 | 165 | 97 | 0.8 | 99.6 | 1 | 96.6 | 0.9 | 0.9 | 0.8 | 0.7 | 92.5 | 0.9 | 92 | 1 | 0.7 | 96 | 1 | 0.8 | viability at 0.004 mg/ml [21]: 105%; fold induction at 0.004 mg/ml [22]: 0.9; viability at 0.002 mg/ml [23]: 122%; fold induction at 0.002 mg/ml [24]: 0.8; viability at 0.002 mg/ml [25]: 108%; fold induction at 0.002 mg/ml [26]: 1; fold induction at 0.001 mg/ml [27]: 0.5; viability at 0.001 mg/ml [28]: 111%; fold induction at 0.001 mg/ml [29]: 0.7
COc1ccccc1N1CCN(CCC(O)c2ccc(F)c3ccccc23)CC1 (stereo unspecified) | 0.22 | 0.07 | 30.4 | 138 | 0.9 | 84.4 | 0.7 | 61.5 | 0.9 | 0.7 | 1.3 | 0.6 | 63 | 1.3 | 92.4 | 1 | 1.3 | 99.1 | 1 | 1.1 | viability at 0.004 mg/ml [21]: 102%; fold induction at 0.004 mg/ml [22]: 0.8; viability at 0.002 mg/ml [23]: 65.2%; fold induction at 0.002 mg/ml [24]: 1.5; viability at 0.002 mg/ml [25]: 102%; fold induction at 0.002 mg/ml [26]: 1; fold induction at 0.001 mg/ml [27]: 1.3; viability at 0.001 mg/ml [28]: 112%; fold induction at 0.001 mg/ml [29]: 0.9
